Measured values as given in ChEMBL document CHEMBL1123566, “Synthesis and cardiac electrophysiological activity of 2- and 3-[(substituted phenyl)alkyl]quinuclidines. Structure-activity relationships” (1987).
Where “and” joins values, the source holds several entries; their conditions need not be identical. Equal entries are not always repeated.

Legend:
[1] = tested on: Canis familiaris; assay: Heart rate was determined by intraduodenal administration of two dosages of 24 mg/kg of compound in anesthetized dogs. Value was reported for experiment 2; type: functional, Canis lupus familiaris
Procedure, shortened: (§1)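 Anesthetized dogs; compound given intraduodenally, generally as two doses, the second a cumulative (high) dose. LV functional refractory period and conduction time measured 15, 30 and 45 min after dosing; heart rate and blood pressure measured during nonpacing intervals. Values are % change from control, given per individual animal. Active if FRP or CT prolonged by ≥12%.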

[2] = tested on: Canis familiaris; assay: Heart rate was determined by intraduodenal administration of two dosages of 30 mg/kg of compound in anesthetized dogs. Value was reported for experiment 1; type: functional, Canis lupus familiaris; procedure, shortened: as §1
[3] = tested on: Canis familiaris; assay: Conduction time was determined by intraduodenal administration of two doses of 10 mg/kg (low dose) of compound in anesthetized dogs. Value was reported for experiment 2; type: functional, Canis lupus familiaris; procedure, shortened: as §1
[4] = tested on: Canis familiaris; assay: Conduction time was determined by intraduodenal administration of two doses of 24 mg/kg (high dose) of compound in anesthetized dogs. Value was reported for experiment 2; type: functional, Canis lupus familiaris; procedure, shortened: as §1
[5] = tested on: Canis familiaris; assay: Conduction time was determined by intraduodenal administration of two doses of 30 mg/kg (high dose) of compound in anesthetized dogs. Value was reported for experiment 1; type: functional, Canis lupus familiaris; procedure, shortened: as §1
[6] = tested on: Canis familiaris; assay: Conduction time was determined by intraduodenal administration of two doses of 10 mg/kg (low dose) of compound in anesthetized dogs. Value was reported for experiment 1; type: functional, Canis lupus familiaris; procedure, shortened: as §1
[7] = tested on: Canis familiaris; assay: Heart rate was determined by intraduodenal administration of two doses of 10 mg/kg (low dose) of compound in anesthetized dogs. Value was reported for experiment 1; type: functional, Canis lupus familiaris; procedure, shortened: as §1
[8] = tested on: Canis familiaris; assay: Heart rate was determined by intraduodenal administration of two dosages of 10 mg/kg of compound in anesthetized dogs. Value was reported for experiment 2; type: functional, Canis lupus familiaris; procedure, shortened: as §1
[9] = tested on: Canis familiaris; assay: Left ventricular refractory period was determined by intraduodenal administration of two doses of 10 mg/kg (low dose) of compound in anesthetized dogs. Value was reported for experiment 1; type: functional, Canis lupus familiaris, Cardiac ventricle
[10] = tested on: Canis familiaris; assay: Left ventricular refractory period was determined by intraduodenal administration of two doses of 10 mg/kg (low dose) of compound in anesthetized dogs. Value was reported for experiment 2; type: functional, Canis lupus familiaris, Cardiac ventricle
[11] = tested on: Canis familiaris; assay: Left ventricular refractory period was determined by intraduodenal administration of two doses of 24 mg/kg (high dose) of compound in anesthetized dogs. Value was reported for experiment 2; type: functional, Canis lupus familiaris, Cardiac ventricle
[12] = tested on: Canis familiaris; assay: Left ventricular refractory period was determined by intraduodenal administration two doses of 30 mg/kg (high dose) of compound in anesthetized dogs. Value was reported for experiment 1; type: functional, Canis lupus familiaris, Cardiac ventricle
[13] = tested on: Canis familiaris; assay: Mean arterial blood pressure was determined by intraduodenal administration of two dosages of 30 mg/kg of compound in anesthetized dogs. Value was reported for experiment 1; type: functional, Canis lupus familiaris
Procedure, shortened: (§2)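 Anesthetized dogs received two intraduodenal doses, the second cumulative (low dose/high dose). Left ventricular FRP and CT were measured 15, 30 and 45 min after dosing. Heart rate and mean blood pressure were taken during nonpacing intervals. Values are percent change from control. The vehicle was 5% dextrose in water/tragacanth. Activity was defined as ≥12% prolongation of FRP or CT.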

[14] = tested on: Canis familiaris; assay: Mean arterial blood pressure was determined by intraduodenal administration of two dosages of 10 mg/kg of compound in anesthetized dogs. Value was reported for experiment 1; type: functional, Canis lupus familiaris; procedure, shortened: as §2
[15] = tested on: Canis familiaris; assay: Mean arterial blood pressure was determined by intraduodenal administration of two dosages of 10 mg/kg of compound in anesthetized dogs. Value was reported for experiment 2; type: functional, Canis lupus familiaris; procedure, shortened: as §2
[16] = tested on: Canis familiaris; assay: Mean arterial blood pressure was determined by intraduodenal administration of two dosages of 24 mg/kg of compound in anesthetized dogs. Value was reported for experiment 2; type: functional, Canis lupus familiaris
[17] = species on record: Canis familiaris; assay: In vitro electrophysiological evaluation in canine cardiac ventricular muscle reported as maximum % change for functional refractory period (FRP) at 0.1-100 uM concentration range; concentration at which it occurred is 100 uM.; set-up: species or system Canis lupus familiaris, Muscle tissue
Procedure, shortened: (§3)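 Canine right ventricle and papillary muscle strips in oxygenated Tyrode's solution, fitted with stimulating and recording electrodes. The extra-stimulus conduction-interval method was adapted for in vitro use. FRP and CT were read from a conduction-interval curve before and after various compound concentrations, and expressed as percent change from control. Compounds were taken from 10 mM deionized-water stock into Tyrode's. Each strip was used once as its own control.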

[18] = species on record: Canis familiaris; assay: In vitro electrophysiological evaluation in canine cardiac ventricular muscle reported as % change for the functional refractory period (FRP) at 10 uM at concentration range of 0.1-100 uM; set-up: species or system Canis lupus familiaris, Muscle tissue; procedure, shortened: as §3
[19] = species on record: Canis familiaris; assay: In vitro electrophysiological evaluation in canine cardiac ventricular muscle reported as % change for conduction time(CT) at 10 uM at 0.1-100 uM concentration range; Minimal (<10% decrease or increase in CT).; type: functional, Canis lupus familiaris, Muscle tissue
[20] = species on record: Canis familiaris; assay: In vitro electrophysiological evaluation in canine cardiac ventricular muscle reported as maximum % change for conduction time(CT) at 0.1-100 uM concentration range; Minimal (<10% decrease or increase in CT).; type: functional, Canis lupus familiaris, Muscle tissue; procedure, shortened: as §3
[21] = species on record: Canis familiaris; assay: In vitro electrophysiological evaluation in canine cardiac Purkinje fibres reported as percent change Vmax at 10 uM at concentration range of 1-100 uM.; type: functional; details: Canis lupus familiaris, Purkinje fiber
Procedure, shortened: (§4)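 Canine cardiac Purkinje fibres, intracellular microelectrode recording, paced at a basic cycle length of 1 s. APD95 and Vmax read simultaneously. Compound: 10 mM stock in deionized water, diluted into Tyrode's solution, tested over the stated concentration range. Each fibre used once as its own control. Result is % change from control, given at 10 µM or as the maximum with its concentration. M = <10% decrease or an increase in Vmax.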

[22] = species on record: Canis familiaris; assay: In vitro electrophysiological evaluation in canine cardiac Purkinje fibres reported as percent change Vmax at 10 uM at concentration range of 1-100 uM; Minimal (<10% decrease or increase in V max).; type: functional; details: Canis lupus familiaris, Purkinje fiber; procedure, shortened: as §4
[23] = species on record: Canis familiaris; assay: In vitro electrophysiological evaluation in canine cardiac Purkinje fibres reported as maximum percent change Vmax concentration range of 1-100 uM; Minimal (<10% decrease or increase in V max).; type: functional; details: Canis lupus familiaris; Purkinje fiber; procedure, shortened: as §4
[24] = species on record: Canis familiaris; assay: In vitro electrophysiological evaluation in canine cardiac occurred is 100 uM; type: functional; details: Canis lupus familiaris; Heart
[25] = species on record: Canis familiaris; assay: In vitro electrophysiological evaluation in canine cardiac Purkinje fibres reported as % change for action potential duration at 1-100 uM concentration range; type: functional, Canis lupus familiaris, Purkinje fiber; procedure, shortened: as §4
[26] = species on record: Canis familiaris; assay: In vitro electrophysiological evaluation in canine cardiac Purkinje fibres reported as % change for action potential duration at a concentration of 10 uM; type: functional, Canis lupus familiaris, Purkinje fiber; procedure, shortened: as §4
[27] = species on record: Canis familiaris; assay: In vitro electrophysiological activity in canine cardiac occurred is 100 uM; type: functional, Canis lupus familiaris, Heart
[28] = species on record: Canis familiaris; assay: (§5) In vitro electrophysiological activity in canine cardiac occurred is 10 uM; type: functional, Canis lupus familiaris, Heart
[29] = species on record: Canis familiaris; assay: as §5; type: functional, Canis lupus familiaris, Heart; remark: listed apart in the source

**Q.** How did the HR [1] turn out when `Cl.O=C(CCC1C(=O)C2CCN1CC2)c1ccc([N+](=O)[O-])cc1` (centres undefined) was run?
**A.** -40%

**Q.** What about the HR [2] of the same molecule?
**A.** -31%

**Q.** What about the CT [3] of the same molecule?
**A.** 6%

**Q.** And the CT [4]?
**A.** 11%

**Q.** What about the CT [5] of the same molecule?
**A.** 2%

**Q.** And the CT [6]?
**A.** -1%

**Q.** And the HR [7]?
**A.** -23%

**Q.** What about the HR [8] of the same molecule?
**A.** -35%

**Q.** What about the “LV FRP” value [9] of the same molecule?
**A.** 14%

**Q.** What about the “LV FRP” value [10] of the same molecule?
**A.** 16%

**Q.** What about the “LV FRP” value [11] of the same molecule?
**A.** 19%

**Q.** What about the “LV FRP” value [12] of the same molecule?
**A.** 15%

**Q.** And the Mean blood pressure [13]?
**A.** -21%

**Q.** And the Mean blood pressure [14]?
**A.** -11%

**Q.** What about the Mean blood pressure [15] of the same molecule?
**A.** -10%

**Q.** What about the Mean blood pressure [16] of the same molecule?
**A.** -1%

**Q.** And the FRP [17]?
**A.** 25% and 22%

**Q.** What about the FRP [18] of the same molecule?
**A.** 15% and 17%

**Q.** What about the CT [19] of the same molecule?
**A.** <10%

**Q.** What about the CT [20] of the same molecule?
**A.** <10%

**Q.** What about the Vmax [21] of the same molecule?
**A.** -17%

**Q.** What about the Vmax [22] of the same molecule?
**A.** < 10%

**Q.** And the Vmax [23]?
**A.** < 10%

**Q.** What about the Vmax [24] of the same molecule?
**A.** -23%

**Q.** What about the APD95 [25] of the same molecule?
**A.** 53% and 25%

**Q.** What about the APD95 [26] of the same molecule?
**A.** 36%

**Q.** What about the APD95 [27] of the same molecule?
**A.** 13% and -10%

**Q.** And the APD95 [28]?
**A.** 36% and 25%

**Q.** And the APD95 [29]?
**A.** 53%
